Data from PMC8583780 (ChemMedChem, 2020).
“Also recorded” adds a separate entry of the source.

How the values were obtained:
human calpain-1 = target: T1, human calpain-1 (Homo sapiens, UniProt P07384); assay: Calpain-1 inhibition assay; format: biochemical; conditions: for inhibition at 1 µM: read-out: Calpain-1 % Inhibition at 1 μM; for Calpain-1 % Inhibition at 1 μM: 1 μM compound, three replicates, errors estimated <10%
T1 sequence (P07384 1-714): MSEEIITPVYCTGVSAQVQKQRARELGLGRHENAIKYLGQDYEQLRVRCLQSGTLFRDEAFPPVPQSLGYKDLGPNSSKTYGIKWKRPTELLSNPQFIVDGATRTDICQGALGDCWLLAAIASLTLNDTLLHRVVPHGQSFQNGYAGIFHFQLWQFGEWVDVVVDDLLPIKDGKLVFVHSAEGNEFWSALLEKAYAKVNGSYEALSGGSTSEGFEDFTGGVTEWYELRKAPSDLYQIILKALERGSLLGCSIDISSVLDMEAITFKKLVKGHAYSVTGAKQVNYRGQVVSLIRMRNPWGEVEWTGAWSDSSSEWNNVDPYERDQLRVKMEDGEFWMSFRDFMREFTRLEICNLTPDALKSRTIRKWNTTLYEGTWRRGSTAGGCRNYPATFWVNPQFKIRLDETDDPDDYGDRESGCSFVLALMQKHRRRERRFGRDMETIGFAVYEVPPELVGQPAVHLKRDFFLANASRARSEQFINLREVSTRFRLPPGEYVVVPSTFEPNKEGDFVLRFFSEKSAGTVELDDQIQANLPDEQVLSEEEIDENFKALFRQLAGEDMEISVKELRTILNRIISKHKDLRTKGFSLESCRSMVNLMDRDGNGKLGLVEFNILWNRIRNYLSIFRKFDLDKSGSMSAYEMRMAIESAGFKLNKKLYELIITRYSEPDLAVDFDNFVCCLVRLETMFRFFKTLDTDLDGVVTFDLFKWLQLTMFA
T1 sequence (P04632 1-268 partner): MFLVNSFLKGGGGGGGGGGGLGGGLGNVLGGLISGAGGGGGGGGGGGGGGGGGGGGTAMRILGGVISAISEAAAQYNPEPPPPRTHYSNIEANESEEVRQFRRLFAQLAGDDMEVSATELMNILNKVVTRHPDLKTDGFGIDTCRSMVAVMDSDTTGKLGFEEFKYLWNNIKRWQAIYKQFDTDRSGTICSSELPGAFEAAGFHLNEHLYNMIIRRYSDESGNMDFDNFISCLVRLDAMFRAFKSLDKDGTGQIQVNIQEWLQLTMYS

human cathepsin B = human cathepsin B (Homo sapiens, UniProt P07858); assay: Cathepsin B inhibition assay; format: biochemical; conditions: for inhibition at 1 µM: read-out: CatB % Inhibition at 1 μM; for CatB % Inhibition at 1 μM: 1 μM compound, three replicates
human cathepsin K = target: T2, human cathepsin K (Homo sapiens, UniProt P43235); assay: Cathepsin K inhibition assay; format: biochemical; conditions: for inhibition at 1 µM: read-out: CatK % Inhibition at 1 μM; for CatK % Inhibition at 1 μM: 1 μM compound, three replicates
T2 sequence (P43235 115-329): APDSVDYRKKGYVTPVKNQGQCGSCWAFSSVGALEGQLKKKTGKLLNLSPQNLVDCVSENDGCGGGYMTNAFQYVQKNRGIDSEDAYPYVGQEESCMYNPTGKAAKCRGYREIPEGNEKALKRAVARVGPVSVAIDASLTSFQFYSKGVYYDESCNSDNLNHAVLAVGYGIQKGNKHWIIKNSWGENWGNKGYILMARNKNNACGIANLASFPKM

papain = target: T3, papain (Carica papaya, UniProt P00784); assay: Papain inhibition assay; format: biochemical; conditions: for inhibition at 1 µM: read-out: Papain % Inhibition at 1 μM; for Papain % Inhibition at 1 μM: 1 μM compound, three replicates
T3 sequence (P00784 134-345): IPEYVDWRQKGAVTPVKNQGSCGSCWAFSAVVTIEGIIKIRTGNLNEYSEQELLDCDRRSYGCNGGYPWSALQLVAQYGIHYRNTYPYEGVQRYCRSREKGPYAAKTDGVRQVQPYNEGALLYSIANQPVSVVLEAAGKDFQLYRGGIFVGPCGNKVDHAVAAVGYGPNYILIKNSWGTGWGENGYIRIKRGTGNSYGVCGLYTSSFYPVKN

[1] = test system: scopolamine-induced cognitive deficit in mice; assay: Step-through passive avoidance; format: in vivo; conditions: scopolamine 1 mg/kg, drug 10 mg/kg i.p.
Procedure, shortened: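 Mice receive scopolamine 1 mg/kg in saline by i.p. injection 30 min before training, then test compound (10 mg/kg) or vehicle 20 min before training. During training, entry into the dark compartment delivers an electric shock. The read-out is the latency to enter the dark compartment.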

[2] = human Phase 1, even at the highest doses; cited from earlier work
[3] = five Phase 1 study arms, including aged subjects; cited from earlier work

Row | SMILES | inhibition at 1 µM (human calpain-1) [%] | Calpain-1 % Inhibition at 1 μM (human calpain-1) [%] | CatB % Inhibition at 1 μM (human cathepsin B) [%] | CatK % Inhibition at 1 μM (human cathepsin K) [%] | Papain % Inhibition at 1 μM (papain) [%] | also measured
1 | O=C(NCc1ccc(F)cc1)C(=O)[C@H](Cc1ccccc1)NC(=O)[C@H]1CCC(=O)N1Cc1ccccc1 [Compound 1c, (R)-1-benzyl-N-((S)-4-((4-fluorobenzyl)amino)-3,4-dioxo-1-phenylbutan-2-yl)-5-oxopyrrolidine-2-carboxamide] | 98.1 | – | – | – | – | IC50 (human calpain-1): 78 ± 10 nM; inhibition at 1 µM (human cathepsin B): 11.4%; inhibition at 1 µM (human cathepsin K): 13.5%; inhibition at 1 µM (papain): 15.2%; Memory restoration in STPA, in words [1]: restored cognitive function; also recorded: restored memory
2 | CCCNC(=O)[C@H]1O[C@@H]1C(=O)N[C@H](C(=O)N1CCC[C@H]1C(=O)O)[C@@H](C)CC [CA-074] | – | 4.72 | 100 | 70.5 | 16.8 | –
3 | CCC(NC(=O)[C@H](CC(C)C)NC(=O)OCc1ccccc1)C(=O)C(=O)NCCCN1CCOCC1 (stereo partly shown) [AK-295] | – | 100 | 18.0 | 100 | 18.7 | Cathepsin K inhibition in words (human cathepsin K): potent inhibitor of cathepsin K
4 | O=C(NCc1ccc(F)cc1)C(=O)[C@@H](Cc1ccccc1)NC(=O)[C@H]1CCC(=O)N1Cc1ccccc1 [Compound 1g, (R)-1-benzyl-N-((R)-4-((4-fluorobenzyl)amino)-3,4-dioxo-1-phenylbutan-2-yl)-5-oxopyrrolidine-2-carboxamide] | 31.8 | – | – | – | – | Calpain-1 potency in words (human calpain-1): greatly reduced potency
5 | CCOC(=O)[C@H]1O[C@@H]1C(=O)N[C@@H](CC(C)C)C(=O)NCCC(C)C [Compound E-64d] | – | – | – | – | – | Memory restoration in STPA, in words [1]: restore memory
6 | O=C(NC1CC1)C(=O)C(Cc1ccccc1)NC(=O)[C@H]1CCC(=O)N1Cc1ccccc1 (stereo partly shown) [ABT-957, alicapistat] | – | – | – | – | – | Measured CSF concentrations [2]: 9 to 21 nM; Treatment-associated adverse events [3]: no treatment-associated adverse events were identified
7 | CC(C)(F)C[C@H](N[C@@H](c1ccc(-c2ccc(S(C)(=O)=O)cc2)cc1)C(F)(F)F)C(=O)NC1(C#N)CC1 [odanacatib] | 7.1 | – | – | – | – | inhibition at 1 µM (human cathepsin B): 57.2%; inhibition at 1 µM (human cathepsin K): 99.8%; inhibition at 1 µM (papain): 14.7%
8 | CC(C)CCNC(=O)[C@H](CC(C)C)NC(=O)[C@H]1O[C@@H]1C(=O)O [Compound E-64c] | – | 86.0 | 99.3 | 100 | 97.6 | –
